Test results as given in ChEMBL document CHEMBL5705905, “Pharmacological targeting of kinases MST1 and MST2 augments tissue repair and regeneration” (Sci Transl Med, 2016).

Assays:
[1] = molecular target: T1, Serine/threonine-protein kinase 4 (Homo sapiens, UniProt Q13043); test: Inhibition of recombinant His-tagged full-length MST1 (unknown origin) expressing in Escherichia coli assessed as MOB1a phosphorylation level incubated for 30 min in the presence of 30 uM ATP by immunoblot analysis
T1 sequence (Q13043 whole entry): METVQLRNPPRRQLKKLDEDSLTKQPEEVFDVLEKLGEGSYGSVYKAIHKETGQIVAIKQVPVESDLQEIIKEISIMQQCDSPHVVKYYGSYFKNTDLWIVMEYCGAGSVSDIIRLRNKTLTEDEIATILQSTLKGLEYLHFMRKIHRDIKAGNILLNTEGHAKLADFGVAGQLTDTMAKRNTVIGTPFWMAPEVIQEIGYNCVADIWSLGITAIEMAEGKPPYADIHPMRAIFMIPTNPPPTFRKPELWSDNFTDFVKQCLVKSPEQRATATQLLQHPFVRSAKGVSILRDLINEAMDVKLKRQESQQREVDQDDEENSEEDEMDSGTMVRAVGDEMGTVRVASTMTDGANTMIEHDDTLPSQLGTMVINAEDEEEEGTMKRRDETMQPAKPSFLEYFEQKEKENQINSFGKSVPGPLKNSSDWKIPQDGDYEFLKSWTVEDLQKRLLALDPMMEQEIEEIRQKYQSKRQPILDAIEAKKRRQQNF

[2] = molecular target: Calcium/calmodulin-dependent protein kinase kinase 1 (Homo sapiens) (UniProt Q8N5S9); test: Inhibition of CAMKK1 (unknown origin) assessed as remaining activity at 1 uM by Kinome scan method relative to control
Procedure, shortened: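 Active-site-dependent competition-binding profiling (KINOMEscan) at 1 μM against a 468-kinase panel; compound supplied from a 10 mM DMSO stock. Read-out is ctrl% = (test signal − positive control signal)/(negative control signal − positive control signal) × 100. DMSO is the negative control (100%) and a control compound the positive control (0%). Lower ctrl% means tighter binding.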

[3] = test system: Epidermal growth factor receptor (Homo sapiens), P00533 [UNDEFINED MUTATION]; test: Inhibition of EGFR L747-T751del/Sins mutant (unknown origin) assessed as remaining activity at 1 uM by Kinome scan method relative to control
[4] = test system: Mast/stem cell growth factor receptor Kit (Homo sapiens), P10721 [D816V]; test: Inhibition of KIT D816V mutant (unknown origin) assessed as remaining activity at 1 uM by Kinome scan method relative to control
[5] = test system: Mast/stem cell growth factor receptor Kit (Homo sapiens), P10721 [V559D,V654A]; test: Inhibition of KIT V559D/V654A mutant (unknown origin) assessed as remaining activity at 1 uM by Kinome scan method relative to control
[6] = molecular target: Myosin light chain kinase family member 4 (Homo sapiens) (UniProt Q86YV6); test: Inhibition of MYLK4 (unknown origin) assessed as remaining activity at 1 uM by Kinome scan method relative to control
Procedure, shortened: (§1)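 KINOMEscan active-site competition binding assay at 1 μM against 468 kinases. Ctrl% = (test − positive control)/(negative control DMSO − positive control) × 100; lower values mean tighter binding.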

[7] = molecular target: Serine/threonine-protein kinase Nek6 (Homo sapiens) (UniProt Q9HC98); test: Inhibition of NEK6 (unknown origin) assessed as remaining activity at 1 uM by Kinome scan method relative to control
[8] = test system: Phosphatidylinositol 4,5-bisphosphate 3-kinase catalytic subunit alpha isoform (Homo sapiens), P42336 [I800L]; test: Inhibition of PIK3CA I800L mutant (unknown origin) assessed as remaining activity at 1 uM by Kinome scan method relative to control
[9] = molecular target: Serine/threonine-protein kinase N1 (Homo sapiens) (UniProt Q16512); test: Inhibition of PKN1 (unknown origin) assessed as remaining activity at 1 uM by Kinome scan method relative to control
[10] = molecular target: Protein kinase C eta type (Homo sapiens) (UniProt P24723); test: Inhibition of PRKCH (unknown origin) assessed as remaining activity at 1 uM by Kinome scan method relative to control
[11] = molecular target: Serine/threonine-protein kinase D3 (Homo sapiens) (UniProt O94806); test: Inhibition of PRKD3 (unknown origin) assessed as remaining activity at 1 uM by Kinome scan method relative to control
[12] = molecular target: Serine/threonine-protein kinase SIK3 (Homo sapiens) (UniProt Q9Y2K2); test: Inhibition of QSK (unknown origin) assessed as remaining activity at 1 uM by Kinome scan method relative to control
[13] = test system: Proto-oncogene tyrosine-protein kinase receptor Ret (Homo sapiens), P07949 [M918T]; test: Inhibition of RET M918T (unknown origin) assessed as remaining activity at 1 uM by Kinome scan method relative to control
[14] = molecular target: Serine/threonine-protein kinase RIO2 (Homo sapiens) (UniProt Q9BVS4); test: Inhibition of RIOK2 (unknown origin) assessed as remaining activity at 1 uM by Kinome scan method relative to control
[15] = molecular target: Rho-associated protein kinase 1 (Homo sapiens) (UniProt Q13464); test: Inhibition of ROCK1 (unknown origin) assessed as remaining activity at 1 uM by Kinome scan method relative to control; procedure, shortened: as §1
[16] = molecular target: Serine/threonine-protein kinase Sgk3 (Homo sapiens) (UniProt Q96BR1); test: Inhibition of SGK3 (unknown origin) assessed as remaining activity at 1 uM by Kinome scan method relative to control
[17] = molecular target: Serine/threonine-protein kinase WNK2 (Homo sapiens) (UniProt Q9Y3S1); test: Inhibition of WNK2 (unknown origin) assessed as remaining activity at 1 uM by Kinome scan method relative to control
[18] = molecular target: T2, Serine/threonine-protein kinase 3 (Homo sapiens, UniProt Q13188); test: Binding affinity to MST2 (unknown origin) assessed as dissociation constant
T2 sequence (Q13188 whole entry): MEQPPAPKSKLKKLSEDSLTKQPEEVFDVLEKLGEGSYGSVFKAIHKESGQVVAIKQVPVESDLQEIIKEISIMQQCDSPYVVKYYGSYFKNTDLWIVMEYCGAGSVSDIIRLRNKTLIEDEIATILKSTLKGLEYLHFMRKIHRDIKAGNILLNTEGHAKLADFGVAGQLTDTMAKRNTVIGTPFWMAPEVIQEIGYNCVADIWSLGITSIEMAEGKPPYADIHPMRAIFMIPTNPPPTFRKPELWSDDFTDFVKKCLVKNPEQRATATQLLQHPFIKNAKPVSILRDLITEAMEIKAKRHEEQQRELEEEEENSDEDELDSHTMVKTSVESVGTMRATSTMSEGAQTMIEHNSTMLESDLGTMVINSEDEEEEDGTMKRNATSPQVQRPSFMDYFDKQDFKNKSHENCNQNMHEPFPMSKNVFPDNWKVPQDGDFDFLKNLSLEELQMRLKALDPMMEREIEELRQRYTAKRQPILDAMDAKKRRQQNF

[19] = Inhibition of recombinant His-tagged full-length MST1 D109A mutant (unknown origin) expressing in Escherichia coli assessed as MOB1 phosphorylation level incubated for 15 min by immunoblot analysis; set-up: species or system Homo sapiens
[20] = Cmax in male Sprague-Dawley rat at 10 mg/kg, po measured for 24 hrs by LC-MS/MS analysis; assay type: ADME, organism-based; details: in vivo
Procedure, shortened: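 Sprague-Dawley rats, single intravenous or oral dose. Parameters (half-life, AUC, bioavailability) reported in a supplementary table.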

Protein kinase C eta type (Homo sapiens), sequence (P24723 whole entry): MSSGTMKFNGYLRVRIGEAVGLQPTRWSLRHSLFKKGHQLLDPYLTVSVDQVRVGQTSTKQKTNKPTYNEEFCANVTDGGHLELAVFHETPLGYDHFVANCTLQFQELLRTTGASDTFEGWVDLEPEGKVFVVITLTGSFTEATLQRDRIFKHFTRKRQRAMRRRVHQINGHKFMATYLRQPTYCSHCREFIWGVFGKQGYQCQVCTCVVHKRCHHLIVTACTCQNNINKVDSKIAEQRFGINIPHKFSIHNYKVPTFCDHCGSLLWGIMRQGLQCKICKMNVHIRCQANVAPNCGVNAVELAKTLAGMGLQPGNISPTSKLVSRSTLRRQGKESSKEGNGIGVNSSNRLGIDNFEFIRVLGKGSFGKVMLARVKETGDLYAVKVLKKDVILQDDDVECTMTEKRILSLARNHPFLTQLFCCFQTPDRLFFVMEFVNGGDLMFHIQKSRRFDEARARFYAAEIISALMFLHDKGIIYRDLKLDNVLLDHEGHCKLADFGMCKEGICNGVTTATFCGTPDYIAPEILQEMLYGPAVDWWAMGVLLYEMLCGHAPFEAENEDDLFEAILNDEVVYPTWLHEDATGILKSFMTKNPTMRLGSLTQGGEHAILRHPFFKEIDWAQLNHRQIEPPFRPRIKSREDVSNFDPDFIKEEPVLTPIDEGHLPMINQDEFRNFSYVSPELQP
Rho-associated protein kinase 1 (Homo sapiens), sequence (Q13464 2-1354 limits assumed): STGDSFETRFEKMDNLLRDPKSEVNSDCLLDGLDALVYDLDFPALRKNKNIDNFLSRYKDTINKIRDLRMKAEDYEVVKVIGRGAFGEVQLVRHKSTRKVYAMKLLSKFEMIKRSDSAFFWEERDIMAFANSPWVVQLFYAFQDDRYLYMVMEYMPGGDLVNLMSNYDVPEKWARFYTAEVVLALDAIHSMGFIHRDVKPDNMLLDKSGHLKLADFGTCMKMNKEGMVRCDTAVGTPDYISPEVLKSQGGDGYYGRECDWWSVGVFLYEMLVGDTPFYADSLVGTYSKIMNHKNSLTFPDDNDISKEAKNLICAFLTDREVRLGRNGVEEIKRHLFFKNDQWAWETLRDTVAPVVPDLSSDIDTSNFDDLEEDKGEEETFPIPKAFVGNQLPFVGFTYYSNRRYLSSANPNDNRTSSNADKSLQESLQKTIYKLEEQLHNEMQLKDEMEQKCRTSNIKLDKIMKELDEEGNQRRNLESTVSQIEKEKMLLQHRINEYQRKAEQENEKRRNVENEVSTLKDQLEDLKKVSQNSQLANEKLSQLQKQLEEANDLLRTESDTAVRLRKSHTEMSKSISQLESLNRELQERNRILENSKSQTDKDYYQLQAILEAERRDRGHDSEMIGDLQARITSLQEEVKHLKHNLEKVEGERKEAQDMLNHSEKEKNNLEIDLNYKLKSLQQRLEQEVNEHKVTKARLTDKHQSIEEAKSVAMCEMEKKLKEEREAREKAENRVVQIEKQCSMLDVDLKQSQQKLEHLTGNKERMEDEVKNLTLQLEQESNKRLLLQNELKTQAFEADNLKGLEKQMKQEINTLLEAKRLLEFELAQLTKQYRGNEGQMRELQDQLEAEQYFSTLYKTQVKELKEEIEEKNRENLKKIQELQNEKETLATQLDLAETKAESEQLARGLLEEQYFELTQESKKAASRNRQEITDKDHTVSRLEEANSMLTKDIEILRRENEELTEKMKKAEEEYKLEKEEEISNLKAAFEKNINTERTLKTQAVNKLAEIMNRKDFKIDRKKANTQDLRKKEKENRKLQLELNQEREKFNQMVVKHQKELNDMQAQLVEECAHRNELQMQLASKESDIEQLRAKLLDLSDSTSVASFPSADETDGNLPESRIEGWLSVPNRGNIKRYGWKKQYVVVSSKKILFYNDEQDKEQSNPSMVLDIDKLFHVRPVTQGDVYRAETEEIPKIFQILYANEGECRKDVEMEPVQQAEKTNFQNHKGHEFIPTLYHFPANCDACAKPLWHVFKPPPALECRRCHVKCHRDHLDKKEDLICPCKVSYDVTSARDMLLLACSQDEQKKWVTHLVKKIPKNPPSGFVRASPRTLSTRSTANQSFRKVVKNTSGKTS
Epidermal growth factor receptor (Homo sapiens), P00533 [UNDEFINED MUTATION], sequence (P00533 whole entry, looked up, stated change not applied): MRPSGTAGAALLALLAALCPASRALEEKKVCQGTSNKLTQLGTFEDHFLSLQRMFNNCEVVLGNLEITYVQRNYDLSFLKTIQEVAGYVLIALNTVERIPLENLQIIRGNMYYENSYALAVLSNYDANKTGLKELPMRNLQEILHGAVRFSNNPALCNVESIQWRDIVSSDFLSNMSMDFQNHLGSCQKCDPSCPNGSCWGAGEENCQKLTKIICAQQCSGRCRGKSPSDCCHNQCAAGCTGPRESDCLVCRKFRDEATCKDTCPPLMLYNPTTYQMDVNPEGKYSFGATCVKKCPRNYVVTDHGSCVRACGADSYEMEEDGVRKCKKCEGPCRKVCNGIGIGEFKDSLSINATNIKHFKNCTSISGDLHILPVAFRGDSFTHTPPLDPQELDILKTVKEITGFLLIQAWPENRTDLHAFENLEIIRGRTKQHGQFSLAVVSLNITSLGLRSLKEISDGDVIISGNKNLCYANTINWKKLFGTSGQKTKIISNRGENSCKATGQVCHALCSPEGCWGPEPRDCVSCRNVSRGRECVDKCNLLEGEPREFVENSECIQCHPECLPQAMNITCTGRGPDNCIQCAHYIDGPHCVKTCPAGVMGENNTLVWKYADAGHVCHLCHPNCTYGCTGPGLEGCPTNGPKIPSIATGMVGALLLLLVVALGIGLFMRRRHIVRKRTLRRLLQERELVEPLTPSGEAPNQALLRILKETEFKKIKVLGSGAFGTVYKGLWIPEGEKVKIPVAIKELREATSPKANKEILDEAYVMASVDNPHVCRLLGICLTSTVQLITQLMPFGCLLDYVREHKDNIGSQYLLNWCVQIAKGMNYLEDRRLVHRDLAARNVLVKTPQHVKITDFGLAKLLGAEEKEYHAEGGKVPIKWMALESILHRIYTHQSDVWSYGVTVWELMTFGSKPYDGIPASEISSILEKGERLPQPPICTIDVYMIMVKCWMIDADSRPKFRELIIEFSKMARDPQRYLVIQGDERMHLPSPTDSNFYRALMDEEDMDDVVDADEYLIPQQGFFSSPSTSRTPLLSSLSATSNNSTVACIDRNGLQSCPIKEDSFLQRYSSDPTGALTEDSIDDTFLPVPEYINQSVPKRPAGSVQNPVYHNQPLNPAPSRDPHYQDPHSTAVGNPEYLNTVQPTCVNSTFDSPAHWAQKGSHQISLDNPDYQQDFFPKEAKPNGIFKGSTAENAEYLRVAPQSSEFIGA
Calcium/calmodulin-dependent protein kinase kinase 1 (Homo sapiens), sequence (Q8N5S9 whole entry, looked up): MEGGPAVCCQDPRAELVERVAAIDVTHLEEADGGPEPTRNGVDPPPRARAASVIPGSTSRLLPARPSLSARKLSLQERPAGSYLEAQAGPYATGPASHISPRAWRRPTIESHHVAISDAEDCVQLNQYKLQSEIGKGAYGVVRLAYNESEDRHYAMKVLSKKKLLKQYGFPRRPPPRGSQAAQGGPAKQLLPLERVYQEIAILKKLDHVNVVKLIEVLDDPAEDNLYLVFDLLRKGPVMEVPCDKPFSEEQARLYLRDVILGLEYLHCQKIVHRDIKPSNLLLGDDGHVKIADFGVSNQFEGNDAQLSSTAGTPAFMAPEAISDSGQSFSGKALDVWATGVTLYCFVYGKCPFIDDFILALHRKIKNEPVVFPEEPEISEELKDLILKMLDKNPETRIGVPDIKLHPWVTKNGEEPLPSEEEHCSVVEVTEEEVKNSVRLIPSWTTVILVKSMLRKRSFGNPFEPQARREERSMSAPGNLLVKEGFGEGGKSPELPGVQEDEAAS
Serine/threonine-protein kinase Nek6 (Homo sapiens), sequence (Q9HC98 whole entry, canonical isoform): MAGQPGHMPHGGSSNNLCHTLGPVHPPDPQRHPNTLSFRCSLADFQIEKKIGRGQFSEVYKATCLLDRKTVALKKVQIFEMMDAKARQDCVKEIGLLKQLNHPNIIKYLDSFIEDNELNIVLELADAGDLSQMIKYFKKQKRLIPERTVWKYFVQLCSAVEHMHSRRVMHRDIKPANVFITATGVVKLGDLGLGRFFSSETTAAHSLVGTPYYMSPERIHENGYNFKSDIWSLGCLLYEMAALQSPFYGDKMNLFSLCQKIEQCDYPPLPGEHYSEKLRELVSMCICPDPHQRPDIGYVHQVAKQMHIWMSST
Serine/threonine-protein kinase D3 (Homo sapiens), sequence (O94806 whole entry): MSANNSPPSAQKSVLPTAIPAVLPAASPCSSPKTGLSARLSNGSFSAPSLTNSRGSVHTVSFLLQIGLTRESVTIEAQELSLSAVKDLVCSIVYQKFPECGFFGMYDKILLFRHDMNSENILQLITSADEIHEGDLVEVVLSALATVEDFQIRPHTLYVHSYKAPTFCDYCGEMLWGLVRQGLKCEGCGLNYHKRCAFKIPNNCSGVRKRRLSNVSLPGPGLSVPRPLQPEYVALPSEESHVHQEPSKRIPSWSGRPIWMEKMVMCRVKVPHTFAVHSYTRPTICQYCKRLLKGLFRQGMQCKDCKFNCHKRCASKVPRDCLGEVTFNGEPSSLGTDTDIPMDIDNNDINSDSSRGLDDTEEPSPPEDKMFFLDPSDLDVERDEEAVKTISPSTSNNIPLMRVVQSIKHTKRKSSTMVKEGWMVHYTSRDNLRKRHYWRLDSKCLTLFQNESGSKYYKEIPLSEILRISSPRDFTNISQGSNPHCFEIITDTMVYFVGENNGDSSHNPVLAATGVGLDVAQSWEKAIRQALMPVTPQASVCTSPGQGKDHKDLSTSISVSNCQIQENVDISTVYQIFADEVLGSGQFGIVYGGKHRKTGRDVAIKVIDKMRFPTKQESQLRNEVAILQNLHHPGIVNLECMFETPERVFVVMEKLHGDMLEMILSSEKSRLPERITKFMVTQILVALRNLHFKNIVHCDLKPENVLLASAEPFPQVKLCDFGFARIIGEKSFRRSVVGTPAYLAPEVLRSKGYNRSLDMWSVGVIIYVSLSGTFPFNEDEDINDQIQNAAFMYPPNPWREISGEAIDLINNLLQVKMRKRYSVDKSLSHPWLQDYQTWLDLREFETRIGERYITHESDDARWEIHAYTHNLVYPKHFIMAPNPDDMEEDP

CN1C(=O)c2sccc2N(C)c2nc(Nc3ccc(S(N)(=O)=O)cc3)ncc21
IC50 [1]: 378 nM
Activity [2]: 80%
Activity [3]: 67%
Activity [4]: 94%
Activity [5]: 92%
Activity [6]: 89%
Activity [7]: 97%
Activity [8]: 23%
Activity [9]: 100%
Activity [10]: 100%
Activity [11]: 65%
Activity [12]: 87%
Activity [13]: 78%
Activity [14]: 95%
Activity [15]: 89%
Activity [16]: 87%
Activity [17]: 78%
Kd [18]: 11 nM
IC50 [19]: 753 nM
Cmax [20]: 118 ng/mL
